Source: ChEMBL document CHEMBL3046000, “Design and synthesis of 1-(benzothiazol-5-yl)-1H-1,2,4-triazol-5-ones as protoporphyrinogen oxidase inhibitors” (Bioorg Med Chem, 2013)
pKi: −log10 of the molar value.

Assays:
[1] = Phytotoxicity against four-leaf stage Oryza sativa (rice) plants assessed as plant growth inhibition at 150 g ai/ha applied through spraying measured 30 days after compound treatment under greenhouse conditions; type: organism-based; settings: in vivo, read-out: GI
[2] = Phytotoxicity against four-leaf stage Brassica napus (oilseed rape) plants assessed as plant growth inhibition at 150 g ai/ha applied through spraying measured 30 days after compound treatment under greenhouse conditions; type: organism-based; settings: in vivo, read-out: GI
Brassica juncea [3] = assay: Post-emergence herbicidal activity against Brassica juncea seedlings assessed as plant growth inhibition at 37.5 g ai/ha measured 15 days after compound treatment under greenhouse conditions; type: functional; settings: 360 h, read-out: GI
Chenopodium album [4] = assay: Post-emergence herbicidal activity against Chenopodium album seedlings assessed as plant growth inhibition at 75 g ai/ha measured 15 days after compound treatment under greenhouse conditions; type: functional; settings: 360 h, read-out: GI
Boehmeria nivea = assay: Post-emergence herbicidal activity against Boehmeria nivea assessed as plant growth inhibition at 75 g ai/ha; type: functional; settings: read-out: GI
Procedure, shortened: (§1)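 Compounds formulated as 100 g/L emulsifiable concentrates in DMF with Tween-80 as emulsifier, then diluted with water. Sprayed post-emergence onto pot-grown plants in a greenhouse, with broadleaf weeds at the 2-leaf stage and grasses at the 1-leaf stage. Clay soil with 1.6% organic matter and CEC 12.1 […]; relative humidity about 50%. Rate (g ai/ha) = active ingredient ÷ pot surface area. Untreated and DMF + Tween-80 solvent controls.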

Solanum nigrum = assay: Post-emergence herbicidal activity against Solanum nigrum (black nightshade) assessed as plant growth inhibition at 75 g ai/ha; type: functional; settings: read-out: GI; procedure, shortened: as §1
Setaria faberi [5] = assay: Post-emergence herbicidal activity against Setaria faberi (Giant Foxtail) seedlings assessed as plant growth inhibition at 150 g ai/ha measured 15 days after compound treatment under greenhouse conditions; type: functional; settings: 360 h, read-out: GI
Myosoton aquaticum = assay: Post-emergence herbicidal activity against Myosoton aquaticum assessed as plant growth inhibition at 75 g ai/ha; type: functional; settings: read-out: GI; procedure, shortened: as §1
Capsella bursa-pastoris = assay: Post-emergence herbicidal activity against Capsella bursa-pastoris assessed as plant growth inhibition at 75 g ai/ha; type: functional; settings: read-out: GI; procedure, shortened: as §1
Eleusine indica = assay: Post-emergence herbicidal activity against Eleusine indica assessed as plant growth inhibition at 75 g ai/ha; type: functional; settings: read-out: GI; procedure, shortened: as §1
Echinochloa crus-galli [6] = assay: Post emergence herbicidal activity against Echinochloa crus-galli (barnyard grass) seedlings assessed as plant growth inhibition at 37.5 g ai/ha measured 15 days after compound treatment under greenhouse conditions; type: functional; settings: 360 h, read-out: GI
[7] = target: T1, Protoporphyrinogen oxidase, chloroplastic (Nicotiana tabacum, UniProt O24163); assay: Inhibition of Nicotiana tabacum (tobacco) recombinant PPO assessed as protoporphyrin IX formation at room temperature by fluorimetric assay
T1 sequence (O24163 whole entry): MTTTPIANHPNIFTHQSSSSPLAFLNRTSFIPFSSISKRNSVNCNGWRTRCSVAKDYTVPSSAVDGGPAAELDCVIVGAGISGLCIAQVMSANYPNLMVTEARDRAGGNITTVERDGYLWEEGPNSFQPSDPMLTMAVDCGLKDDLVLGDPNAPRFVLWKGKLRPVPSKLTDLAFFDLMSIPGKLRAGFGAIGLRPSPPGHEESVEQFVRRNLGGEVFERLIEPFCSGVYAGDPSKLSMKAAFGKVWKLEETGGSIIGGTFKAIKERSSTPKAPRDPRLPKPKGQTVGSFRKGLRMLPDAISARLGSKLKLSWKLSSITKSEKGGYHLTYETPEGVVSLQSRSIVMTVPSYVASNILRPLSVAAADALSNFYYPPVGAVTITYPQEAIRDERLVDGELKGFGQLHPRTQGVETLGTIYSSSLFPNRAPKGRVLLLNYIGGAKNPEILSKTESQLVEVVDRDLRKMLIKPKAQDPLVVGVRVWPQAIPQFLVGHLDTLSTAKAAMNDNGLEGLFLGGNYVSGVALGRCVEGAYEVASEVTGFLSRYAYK

Echinochloa crus-galli [8] = assay: Post emergence herbicidal activity against Echinochloa crus-galli (barnyard grass) seedlings assessed as plant growth inhibition at 150 g ai/ha measured 15 days after compound treatment under greenhouse conditions; type: functional; settings: 360 h, read-out: GI
Brassica juncea [9] = assay: Post-emergence herbicidal activity against Brassica juncea seedlings assessed as plant growth inhibition at 75 g ai/ha measured 15 days after compound treatment under greenhouse conditions; type: functional; settings: 360 h, read-out: GI
[10] = Phytotoxicity against 4-leaf stage Glycine max (soybean) plants assessed as plant growth inhibition at 75 g ai/ha applied through spraying measured 30 days after compound treatment under greenhouse conditions; type: organism-based; settings: in vivo, read-out: GI
Amaranthus retroflexus [11] = assay: Post emergence herbicidal activity against Amaranthus retroflexus seedlings assessed as plant growth inhibition at 37.5 g ai/ha measured 15 days after compound treatment under greenhouse conditions; type: functional; settings: 360 h, read-out: GI
Amaranthus spinosus = assay: Post-emergence herbicidal activity against Amaranthus spinosus assessed as plant growth inhibition at 75 g ai/ha; type: functional; settings: read-out: GI; procedure, shortened: as §1
Amaranthus retroflexus [12] = assay: Post emergence herbicidal activity against Amaranthus retroflexus seedlings assessed as plant growth inhibition at 150 g ai/ha measured 15 days after compound treatment under greenhouse conditions; type: functional; settings: 360 h, read-out: GI
Echinochloa crus-galli [13] = assay: Post emergence herbicidal activity against Echinochloa crus-galli (barnyard grass) seedlings assessed as plant growth inhibition at 75 g ai/ha measured 15 days after compound treatment under greenhouse conditions; type: functional; settings: 360 h, read-out: GI
Digitaria sanguinalis [14] = assay: Post-emergence herbicidal activity against Digitaria sanguinalis (hairy crabgrass) seedlings assessed as plant growth inhibition at 37.5 g ai/ha measured 15 days after compound treatment under greenhouse conditions; type: functional; settings: 360 h, read-out: GI
Setaria faberi [15] = assay: Post-emergence herbicidal activity against Setaria faberi (Giant Foxtail) seedlings assessed as plant growth inhibition at 75 g ai/ha measured 15 days after compound treatment under greenhouse conditions; type: functional; settings: 360 h, read-out: GI
Amaranthus retroflexus [16] = assay: Post emergence herbicidal activity against Amaranthus retroflexus seedlings assessed as plant growth inhibition at 75 g ai/ha measured 15 days after compound treatment under greenhouse conditions; type: functional; settings: 360 h, read-out: GI
[17] = Phytotoxicity against 4-leaf stage Glycine max (soybean) plants assessed as plant growth inhibition at 150 g ai/ha applied through spraying measured 30 days after compound treatment under greenhouse conditions; type: organism-based; settings: in vivo, read-out: GI
Sonchus asper = assay: Post-emergence herbicidal activity against Sonchus asper assessed as plant growth inhibition at 75 g ai/ha; type: functional; settings: read-out: GI; procedure, shortened: as §1
Chenopodium album [18] = assay: Post-emergence herbicidal activity against Chenopodium album seedlings assessed as plant growth inhibition at 37.5 g ai/ha measured 15 days after compound treatment under greenhouse conditions; type: functional; settings: 360 h, read-out: GI
Phytolacca acinosa = assay: Post-emergence herbicidal activity against Raddix phytolaccae assessed as plant growth inhibition at 75 g ai/ha; type: functional; settings: read-out: GI; procedure, shortened: as §1
Digitaria sanguinalis [19] = assay: Post-emergence herbicidal activity against Digitaria sanguinalis (hairy crabgrass) seedlings assessed as plant growth inhibition at 150 g ai/ha measured 15 days after compound treatment under greenhouse conditions; type: functional; settings: 360 h, read-out: GI
Setaria faberi [20] = assay: Post-emergence herbicidal activity against Setaria faberi (Giant Foxtail) seedlings assessed as plant growth inhibition at 37.5 g ai/ha measured 15 days after compound treatment under greenhouse conditions; type: functional; settings: 360 h, read-out: GI
[21] = Phytotoxicity against four-leaf stage Gossypium hirsutum (cotton) plants assessed as plant growth inhibition at 150 g ai/ha applied through spraying measured 30 days after compound treatment under greenhouse conditions; type: organism-based; settings: in vivo, read-out: GI
Symphyotrichum subulatum = assay: Post-emergence herbicidal activity against Symphyotrichum subulatum assessed as plant growth inhibition at 75 g ai/ha; type: functional; settings: read-out: GI; procedure, shortened: as §1
Commelina communis = assay: Post-emergence herbicidal activity against Commelina communis (Asiatic dayflower) assessed as plant growth inhibition at 75 g ai/ha; type: functional; settings: read-out: GI; procedure, shortened: as §1
[22] = Phytotoxicity against four-leaf stage Zea mays cv. Anjou (maize) plants assessed as plant growth inhibition at 150 g ai/ha applied through spraying measured 30 days after compound treatment under greenhouse conditions; type: organism-based; settings: in vivo, read-out: GI
Alkekengi officinarum = assay: Post-emergence herbicidal activity against Physalis alkekengi assessed as plant growth inhibition at 75 g ai/ha; type: functional; settings: read-out: GI; procedure, shortened: as §1
Brassica juncea [23] = assay: Post-emergence herbicidal activity against Brassica juncea seedlings assessed as plant growth inhibition at 150 g ai/ha measured 15 days after compound treatment under greenhouse conditions; type: functional; settings: 360 h, read-out: GI
Digitaria sanguinalis [24] = assay: Post-emergence herbicidal activity against Digitaria sanguinalis (hairy crabgrass) seedlings assessed as plant growth inhibition at 75 g ai/ha measured 15 days after compound treatment under greenhouse conditions; type: functional; settings: 360 h, read-out: GI
Veronica polita = assay: Post-emergence herbicidal activity against Veronica polita assessed as plant growth inhibition at 75 g ai/ha; type: functional; settings: read-out: GI; procedure, shortened: as §1
Senna tora = assay: Post-emergence herbicidal activity against Senna tora assessed as plant growth inhibition at 75 g ai/ha; type: functional; settings: read-out: GI; procedure, shortened: as §1
[25] = Phytotoxicity against 4-leaf stage Triticum aestivum (wheat) plants assessed as plant growth inhibition at 150 g ai/ha applied through spraying measured 30 days after compound treatment under greenhouse conditions; type: organism-based; settings: in vivo, read-out: GI
Ludwigia prostrata = assay: Post-emergence herbicidal activity against Ludwigia prostrata assessed as plant growth inhibition at 75 g ai/ha; type: functional; settings: read-out: GI; procedure, shortened: as §1
Polygonum humifusum = assay: Post-emergence herbicidal activity against Polygonum humifusum assessed as plant growth inhibition at 75 g ai/ha; type: functional; settings: read-out: GI; procedure, shortened: as §1
Ammannia baccifera = assay: Post-emergence herbicidal activity against Ammannia baccifera assessed as plant growth inhibition at 75 g ai/ha; type: functional; settings: read-out: GI; procedure, shortened: as §1
Chenopodium album [26] = assay: Post-emergence herbicidal activity against Chenopodium album seedlings assessed as plant growth inhibition at 150 g ai/ha measured 15 days after compound treatment under greenhouse conditions; type: functional; settings: 360 h, read-out: GI
Cerastium arvense = assay: Post-emergence herbicidal activity against Cerastium arvense assessed as plant growth inhibition at 75 g ai/ha; type: functional; settings: read-out: GI; procedure, shortened: as §1

Work on `CCOC(=O)C(C)Sc1nc2cc(-n3nc(C)n(C(F)F)c3=O)c(F)cc2s1` (stereo not drawn) yielded an inhibition at 720 h [1] of 50%, an inhibition at 720 h [2] of 100% and an inhibition of growth at 37.5 g/ha (Brassica juncea [3]) of no less than 90%. The inhibition of growth at 75 g/ha (Chenopodium album [4]) was 60%, the inhibition of growth at 75 g/ha (Boehmeria nivea) was 100% and the inhibition of growth at 75 g/ha (Solanum nigrum) was 100%. For the same compound, the inhibition of growth at 150 g/ha (Setaria faberi [5]) was no less than 90%, the inhibition of growth at 75 g/ha (Myosoton aquaticum) was greater than 90% and the inhibition of growth at 75 g/ha (Capsella bursa-pastoris) was 100%. The inhibition of growth at 75 g/ha (Eleusine indica) was 100%, the inhibition of growth at 37.5 g/ha (Echinochloa crus-galli [6]) was 80% and the pKi [7] was 6.62. It also gave an inhibition of growth at 150 g/ha (Echinochloa crus-galli [8]) of no less than 90%, an inhibition of growth at 75 g/ha (Brassica juncea [9]) of no less than 90% and an inhibition at 720 h [10] of 0%. It also gave an inhibition of growth at 37.5 g/ha (Amaranthus retroflexus [11]) of 80%, an inhibition of growth at 75 g/ha (Amaranthus spinosus) of 100% and an inhibition of growth at 150 g/ha (Amaranthus retroflexus [12]) of no less than 90%. It also gave an inhibition of growth at 75 g/ha (Echinochloa crus-galli [13]) of 80%, an inhibition of growth at 37.5 g/ha (Digitaria sanguinalis [14]) of 80% and an inhibition of growth at 75 g/ha (Setaria faberi [15]) of no less than 90%. It also gave an inhibition of growth at 75 g/ha (Amaranthus retroflexus [16]) of 80%, an inhibition at 720 h [17] of 0% and an inhibition of growth at 75 g/ha (Sonchus asper) of 100%. It also gave an inhibition of growth at 37.5 g/ha (Chenopodium album [18]) of 60%, an inhibition of growth at 75 g/ha (Phytolacca acinosa) greater than 90% and an inhibition of growth at 150 g/ha (Digitaria sanguinalis [19]) of no less than 90%. For the same compound, the inhibition of growth at 37.5 g/ha (Setaria faberi [20]) was no less than 90%, the inhibition at 720 h [21] was 70% and the inhibition of growth at 75 g/ha (Symphyotrichum subulatum) was 100%. For the same compound, the inhibition of growth at 75 g/ha (Commelina communis) was greater than 90%, the inhibition at 720 h [22] was 30% and the inhibition of growth at 75 g/ha (Alkekengi officinarum) was greater than 90%. It also gave an inhibition of growth at 150 g/ha (Brassica juncea [23]) of no less than 90%, an inhibition of growth at 75 g/ha (Digitaria sanguinalis [24]) of 80% and an inhibition of growth at 75 g/ha (Veronica polita) of 100%. For the same compound, the inhibition of growth at 75 g/ha (Senna tora) was greater than 90%, the inhibition at 720 h [25] was 80% and the inhibition of growth at 75 g/ha (Ludwigia prostrata) was greater than 90%. For the same compound, the inhibition of growth at 75 g/ha (Polygonum humifusum) was 100%, the inhibition of growth at 75 g/ha (Ammannia baccifera) was greater than 90% and the inhibition of growth at 150 g/ha (Chenopodium album [26]) was no less than 90%. The inhibition of growth at 75 g/ha (Cerastium arvense) was 100%.
